Inhibition data for two molecules are collected here from PubChem BioAssay AID588789 (The Scripps Research Institute Molecular Screening Center, 2011).

In the test the target is Platelet-activating factor acetylhydrolase (Mus musculus) (UniProt Q60963). As to the kind of experiment: pPAFAH inhibition after oral dosing in mice, late-stage follow-up, in vivo study, gel-based competitive ABPP, fluorescence (AID 588789). The following applies: brain membrane gel ABPP, HT-01, 50 mg/kg oral dose, 4 h, hits give high values. Put shortly: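 Assay system: mouse brain membrane proteome after oral dosing; buffer or medium: Dulbecco's PBS (DPBS); schedule: 4 h dosing-to-sacrifice, then 30 min probe labelling, 37 °C; technique: SDS-PAGE followed by in-gel fluorescence scan of pPAFAH band; evaluation: % inhibition from band density versus vehicle; benchmarks: vehicle mice high, gel background low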
Platelet-activating factor acetylhydrolase (Mus musculus), sequence (Q60963 whole entry, looked up): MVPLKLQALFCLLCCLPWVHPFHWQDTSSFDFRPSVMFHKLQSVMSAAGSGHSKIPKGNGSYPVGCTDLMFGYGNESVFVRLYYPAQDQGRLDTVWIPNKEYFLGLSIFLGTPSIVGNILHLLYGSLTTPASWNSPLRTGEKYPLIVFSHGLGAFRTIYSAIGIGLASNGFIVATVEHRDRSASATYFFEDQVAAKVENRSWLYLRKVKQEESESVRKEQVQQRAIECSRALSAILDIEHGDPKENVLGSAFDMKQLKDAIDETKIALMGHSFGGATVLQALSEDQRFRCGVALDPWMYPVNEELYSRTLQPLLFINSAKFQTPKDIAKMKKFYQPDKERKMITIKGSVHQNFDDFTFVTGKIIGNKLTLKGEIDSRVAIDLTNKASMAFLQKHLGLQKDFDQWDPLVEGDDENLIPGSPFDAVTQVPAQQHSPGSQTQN

As a reminder, the inhibition is the relative decrease from the control value, in per cent.

`Cc1cc(N2CCN(C(=O)Oc3ccc(-c4ccccc4)cn3)CC2)c2ccccc2n1`: the inhibition is 86%.
On to `Cc1cc(N2CCN(C(=O)Oc3ccc(-c4ccccc4)cc3)CC2)c2ccccc2n1`, for which the inhibition was 63%.
